Article PMC5351328 (Clinical and Translational Science, 2016)
Where two headings read alike, the source gives them in different places.

Tests used:
[1] = assay type: in vivo, human; conditions: for CL/F / AUC / AUC(0-inf) / Cmax / concentration at 14 day / Tmax / Vd/F / half-life: geometric mean (SD); for AUC / AUC(0-inf) / Cmax / concentration at 14 day / Tmax / Vd/F / half-life: human, plasma, oral; for AUC: AUC0–τ; for AUC(0-inf): AUC0–∞; for concentration at 14 day: Cmin; for Vd/F: Vz/F; for time to steady-state conditions: predose samples
Method in brief: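 Plasma sampled on Days 1 and 14 predose and 0.5–24 h postdose, plus predose on Days 3, 5, 7, 10, 13, 16. Blood kept on ice, spun 2,000g 15 min at 5°C within 45 min, and plasma stored at –70°C. Extraction was by protein precipitation with internal standard. Parameters came from noncompartmental analysis. ANOVA on ln-transformed Cmax, Cmin and AUC0–τ gave geometric mean ratios with 90% CIs versus matched controls.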

[2] = Safety and tolerability; assay type: in vivo, human; conditions: for tolerability: 150 mg once daily for 14 days, regardless of HI
Method in brief: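 Adverse events were monitored continuously and graded with the Division of AIDS toxicity scale. Hematology, clinical chemistry, urinalysis and 12-lead ECG were done at screening, baseline (Day –1), Day 14 and Day 28, with hematology and chemistry also at Day 7. Physical exams ran through follow-up (Day 28, or Day 35 for hepatic impairment). Data were summarised descriptively without formal statistical testing.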

[3] = Day 14, mild hepatic impairment
[4] = Day 14, moderate hepatic impairment
[5] = 150 mg, Day 14, 150 mg once daily, matched controls (mild)
[6] = 150 mg, Day 14, 150 mg once daily, matched controls (moderate)
[7] = 150 mg, Day 14, 150 mg once daily, mild hepatic impairment
[8] = 150 mg, Day 14, 150 mg once daily, moderate hepatic impairment

With `CCCCOCCOc1ccc(-c2ccc3c(c2)/C=C(/C(=O)Nc2ccc([S@@+]([O-])Cc4cncn4CCC)cc2)CCCN3CC(C)C)cc1` [cenicriviroc] the CL/F ([1]; Day 1, 150 mg, matched controls (mild)) was 22.1 L/h, the CL/F ([1]; Day 1, 150 mg, matched controls (moderate)) was 31.7 L/h and the CL/F ([1]; Day 1, 150 mg, mild hepatic impairment) was 27.1 L/h. For the same compound, the CL/F ([1]; Day 1, 150 mg, moderate hepatic impairment) was 25.8 L/h, the CL/F ([1]; Day 14, 150 mg once daily, matched controls (mild)) was 14.4 (1.5) L/h and the CL/F ([1]; Day 14, 150 mg once daily, matched controls (moderate)) was 25.3 (2.0) L/h. For the same compound, the CL/F ([1]; Day 14, 150 mg once daily, mild hepatic impairment) was 23.2 (1.9) L/h, the CL/F ([1]; Day 14, 150 mg once daily, moderate hepatic impairment) was 16.3 (1.3) L/h and the “AUC0–τ lower than matched controls” value [1, 3] was 38%. The “Cmax lower than matched controls” value [1, 3] was 40%, the “Cmin lower than matched controls” value [1, 3] was roughly 27% and the “AUC0–τ higher than matched controls” value [1, 4] was 55%. The “Cmax higher than matched controls” value [1, 4] was 29%, the “Cmin higher than matched controls” value [1, 4] was roughly 97% and the AUC [1, 5] was 10400 ng·h/mL. The AUC [1, 6] was 5940 ng·h/mL, the AUC [1, 7] was 6470 ng·h/mL and the AUC [1, 8] was 9180 ng·h/mL. For the same compound, the AUC(0-inf) [1, 5] was 18900 ng·h/mL, the AUC(0-inf) [1, 6] was 11000 ng·h/mL and the AUC(0-inf) [1, 7] was 14600 ng·h/mL. It also gave an AUC(0-inf) [1, 8] of 26100 ng·h/mL, a Cmax [1, 5] of 759 ng/mL and a Cmax [1, 6] of 469 ng/mL. It also gave a Cmax [1, 7] of 452 ng/mL, a Cmax [1, 8] of 607 ng/mL and a concentration at 14 day [1, 5] of 248 ng/mL. It also gave a concentration at 14 day [1, 6] of 140 ng/mL, a concentration at 14 day [1, 7] of 180 ng/mL and a concentration at 14 day [1, 8] of 275 ng/mL. It also gave a Tmax [1, 5] of 5.66 h, a Tmax [1, 6] of 4.49 h and a Tmax [1, 7] of 5.34 h. The Tmax [1, 8] was 4.83 h, the Vd/F ([1]; 150 mg, Day 1, 150 mg, matched controls (mild)) was 262 L and the Vd/F ([1]; 150 mg, Day 1, 150 mg, matched controls (moderate)) was 370 L. The Vd/F ([1]; 150 mg, Day 1, 150 mg, mild hepatic impairment) was 329 L, the Vd/F ([1]; 150 mg, Day 1, 150 mg, moderate hepatic impairment) was 386 L and the Vd/F [1, 5] was 455 L. The Vd/F [1, 6] was 816 L, the Vd/F [1, 7] was 995 L and the Vd/F [1, 8] was 886 L. It also gave a half-life ([1]; 150 mg, t1/2, Day 1, 150 mg, moderate hepatic impairment) of 10.4 h, a half-life ([1]; 150 mg, t1/2, Day 14, 150 mg once daily, matched controls (mild)) of 22 h and a half-life ([1]; 150 mg, t1/2, Day 14, 150 mg once daily, matched controls (moderate)) of 22.4 h. The half-life ([1]; 150 mg, t1/2, Day 14, 150 mg once daily, mild hepatic impairment) was 29.7 h, the half-life ([1]; 150 mg, t1/2, Day 14, 150 mg once daily, moderate hepatic impairment) was 37.6 h and the “time to steady-state conditions” value ([1]; matched controls) was 7 to 10 days. The “time to steady-state conditions” value ([1]; participants with mild or moderate HI) was 10 to 13 days, the tolerability [2] was “generally well tolerated” and the tolerability ([2]; listed as Cenicriviroc) was “well tolerated”. The “AST (treatment-emergent Grade 1 elevation)” value ([2]; Day 7, one matched control (moderate), resolved upon continued dosing) was 1.3 x ULN, the AST ([2]; Day 28, another participant with moderate HI, screening 5.9 x ULN) was 10.2 x ULN and the “Participants with any treatment-related AEs” value ([2]; matched controls (mild) (N = 7)) was 3 (42.9) N (%).
